Bioassay records: PubChem BioAssay, Broad Institute
The list is not random: actives were taken first. Their share in the collection is about 2.5%.
E-sel inducer: induces E-selectin expression in human endothelial cells; AID 686992; activation, % at 7.58 µM; 0.37% of 260,000 active; HUVEC E-selectin immunofluorescence imaging; normalized: neutral wells 0, TNF-alpha wells 100; P16581;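 active means mean E-selectin-positive cell signal at least 10% of the positive control, reached in at least 60% of replicates, without over 20% cell loss; inconclusive means no rule given, readout overlaps actives, possibly toxicity-flagged; inactive means the rest, including those meeting only one limit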
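Assay system: HUVEC primary endothelial cells. Input: 3,000 HUVEC seeded per well. Doses: one compound dose added by pin transfer. Read-out basis: % PE-positive cells. Benchmarks: TNF-alpha high, DMSO low. Detection: immunofluorescence imaging. Buffer or medium: EGM-2, gelatin.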
DENV2 CPE rescue: DENV2-induced cell death inhibition | DENV2-infected cells, cytopathic effect rescue, plate reader | CPE inhibition, % at 9.99 µM | 1.7% of 350,000 active; in the data active means CPE inhibition above about 20%, passing the limit was not always enough; inconclusive means no clear call, values can overlap the other calls; tested in BHK-21 cells;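 further: 0% = median of neutral control wells and 100% = median of positive control wells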
PglD inh: inhibitors of Campylobacter jejuni PglD acetyltransferase; purified PglD enzyme, DTNB colorimetric CoA detection; AID 602405; 0.098% of 360,000 active; inhibition, % at 12.5 µM; in the data active means inhibition above about 16%, passing the limit was not always enough; inconclusive means no clear call, values can overlap the other calls
SIRT5 block: sirtuin-5 (human) deacylase inhibition; 1.1% of 330,000 active; Purified SirT5, succinyl-peptide AMC, trypsin-coupled fluorescence; Q9NXA8; inhibition, % at 15 µM; in the data active means inhibition above about 15%; inconclusive means no clear call, values can overlap the other calls
ERAP1 inh: blocks human ERAP1 aminopeptidase activity. Q9NZ08. recombinant ERAP1, Leu-AMC fluorescence, 60 min. AID 652197. 0.15% of 340,000 active. inhibition, % at 10.7 µM;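 active means mean replicate inhibition of at least 30%, or all replicates individually reaching that 30% level; inactive means mean below 30% and not every replicate reaching it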;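 further: 0% = neutral control wells and 100% = L-leucinethiol positive control wells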
Target sequence (Q9NZ08 whole entry, looked up): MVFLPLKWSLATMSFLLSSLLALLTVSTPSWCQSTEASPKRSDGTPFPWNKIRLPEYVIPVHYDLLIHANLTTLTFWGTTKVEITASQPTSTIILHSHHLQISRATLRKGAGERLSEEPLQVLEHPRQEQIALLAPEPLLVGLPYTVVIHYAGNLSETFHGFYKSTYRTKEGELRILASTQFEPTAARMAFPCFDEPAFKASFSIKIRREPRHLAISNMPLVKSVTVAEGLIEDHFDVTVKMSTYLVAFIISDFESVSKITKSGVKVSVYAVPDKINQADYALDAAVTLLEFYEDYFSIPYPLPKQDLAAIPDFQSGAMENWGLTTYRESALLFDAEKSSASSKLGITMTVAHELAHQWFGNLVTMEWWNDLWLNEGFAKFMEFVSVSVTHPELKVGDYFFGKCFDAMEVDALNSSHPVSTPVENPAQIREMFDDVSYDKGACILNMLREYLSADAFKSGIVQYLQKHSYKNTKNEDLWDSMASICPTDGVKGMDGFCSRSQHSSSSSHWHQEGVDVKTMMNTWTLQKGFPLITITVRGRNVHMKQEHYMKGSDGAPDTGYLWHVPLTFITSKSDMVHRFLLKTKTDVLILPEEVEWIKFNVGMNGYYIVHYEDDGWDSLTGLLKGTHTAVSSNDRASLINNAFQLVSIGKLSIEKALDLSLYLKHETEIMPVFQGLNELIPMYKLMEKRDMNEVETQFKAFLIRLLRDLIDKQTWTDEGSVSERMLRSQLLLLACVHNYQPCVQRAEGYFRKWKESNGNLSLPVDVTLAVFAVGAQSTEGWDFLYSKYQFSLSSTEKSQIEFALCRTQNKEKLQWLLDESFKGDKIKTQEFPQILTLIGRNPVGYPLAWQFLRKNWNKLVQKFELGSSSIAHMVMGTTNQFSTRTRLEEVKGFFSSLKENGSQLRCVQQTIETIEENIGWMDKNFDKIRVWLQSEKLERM
* hit, by the source's call.

C[C@H](CO)N1C[C@H](C)[C@@H](CN(C)C(=O)Nc2cc(F)ccc2F)Oc2cc(/C=C/c3ccccc3)ccc2S1(=O)=O was read as E-sel inducer 1, DENV2 CPE rescue 0, PglD inh 7, SIRT5 block 21* and ERAP1 inh 2.
For O=C(OCc1ccccc1)N1CCC2CC1c1cc(N3CCOCC3)ccc12 (stereo not drawn) the results were E-sel inducer -1, DENV2 CPE rescue 0, PglD inh -1, SIRT5 block 2 and ERAP1 inh 1.
CN(Cc1nc2ccccc2[nH]1)Cc1nc(CC2CC2)no1 was read as E-sel inducer 8 and ERAP1 inh 2.
Screening C[C@@H]1CCCCO[C@H](CN(C)C(=O)Cc2ccccc2)[C@H](C)CN([C@@H](C)CO)C(=O)c2cc(NC(=O)Nc3ccc(C(F)(F)F)cc3)ccc2O1 returned E-sel inducer 2, DENV2 CPE rescue 44*, PglD inh -3, SIRT5 block -1 and ERAP1 inh 1.
For O=C(COC(=O)Cc1c(F)cccc1Cl)Nc1ccc2[nH]c(=O)[nH]c2c1 the results were E-sel inducer 0, DENV2 CPE rescue 6, PglD inh 6, SIRT5 block 15* and ERAP1 inh 2.
For C[C@@H]1CN([C@@H](C)CO)C(=O)Cc2cc(NS(=O)(=O)c3ccccc3)ccc2O[C@H]1CN(C)C(=O)Nc1ccc(F)cc1 the results were E-sel inducer 0, DENV2 CPE rescue 36*, PglD inh 13, SIRT5 block 2 and ERAP1 inh -1.
`COc1ccc(OC)c(NC(=O)CSc2n[nH]c(-c3cccnc3)n2)c1` gave E-sel inducer 0, DENV2 CPE rescue 4, PglD inh -2, SIRT5 block 17* and ERAP1 inh 2.
Screening CC(C)CN(CCCNC(=O)CC1Oc2ccccc2NC1=O)CC(C)C (stereo not drawn) returned PglD inh 0, SIRT5 block -3 and ERAP1 inh 1.
`CON(Cc1ccccc1)S(=O)(=O)c1ccccc1Br` gave E-sel inducer 0, DENV2 CPE rescue -2, SIRT5 block 0 and ERAP1 inh 1.
Screening COc1ccc(-n2nc3c(c2NC(=O)COc2ccccc2)CS(=O)(=O)C3)cc1 returned DENV2 CPE rescue -10, PglD inh -4, SIRT5 block -4 and ERAP1 inh 5.
`C[C@@H]1CN([C@@H](C)CO)C(=O)Cc2cc(NS(=O)(=O)c3cccs3)ccc2O[C@H]1CN(C)C(=O)Nc1ccc(F)cc1` gave E-sel inducer 30*, DENV2 CPE rescue 1, PglD inh -1, SIRT5 block -5 and ERAP1 inh -1.
Screening O=C(NN1C(=O)/C(=C/C=C/c2ccccc2)SC1=S)c1ccncc1 returned DENV2 CPE rescue 3, SIRT5 block 22* and ERAP1 inh 7.
`CN1CCN(C(=O)CN(Cc2ccccc2)S(C)(=O)=O)CC1` gave PglD inh 1.
C[C@H]1CN([C@@H](C)CO)C(=O)Cc2cc(NC(=O)NC3CCCCC3)ccc2O[C@@H]1CN(C)Cc1ccc(-c2ccccc2)cc1 was read as E-sel inducer 0, DENV2 CPE rescue 31*, PglD inh 0, SIRT5 block 0 and ERAP1 inh 0.
COCCNC(=O)c1onc(CSc2cccc(OC)c2)c1C(=O)NCCOC was read as E-sel inducer 1, DENV2 CPE rescue -11, PglD inh 6, SIRT5 block 22* and ERAP1 inh 0.
Screening CCCC#Cc1ccc([C@@H]2[C@@H](CO)N3C(=O)CN(C(=O)Nc4ccc(F)cc4)C[C@H]23)cc1 returned E-sel inducer 1, DENV2 CPE rescue 36*, SIRT5 block -1 and ERAP1 inh 0.
Screening Cc1ccc(-c2ccc3c(c2)O[C@@H](CN(C)Cc2ccccn2)[C@H](C)CN([C@@H](C)CO)S3(=O)=O)cc1 returned E-sel inducer 0, DENV2 CPE rescue 10, PglD inh 3, SIRT5 block 19* and ERAP1 inh -2.
CCC(=O)Nc1ccc2c(c1)C(=O)N(C)[C@@H]1CC[C@H](CC(=O)NCCOC)O[C@H]1CO2 was read as E-sel inducer 0, DENV2 CPE rescue 13, PglD inh -2, SIRT5 block -3 and ERAP1 inh -2.
COc1ccccc1C#Cc1ccc2c(c1)[C@@H]1[C@@H](CCN1C(=O)Cc1ccccc1)[C@@H](CO)N2 was read as E-sel inducer 0, DENV2 CPE rescue -7, PglD inh -5, SIRT5 block 7 and ERAP1 inh 1.
For CCCNC(=O)N1[C@@H](CO)[C@@H](c2ccccc2)C12CN(C(=O)CC)C2 the results were E-sel inducer 0, DENV2 CPE rescue 3, SIRT5 block -4 and ERAP1 inh 1.
`Cc1ccc(NC2=C(Cl)C(=O)c3ccccc3C2=O)cc1` gave E-sel inducer 2, DENV2 CPE rescue 83*, PglD inh -2, SIRT5 block -3 and ERAP1 inh 0.
`CCOc1ccccc1NC(=O)COC(=O)CC(C)(C)CC1=NS(=O)(=O)c2ccccc2N1` gave DENV2 CPE rescue -8, PglD inh -6, SIRT5 block 18* and ERAP1 inh -3.
C[C@H](CO)N1C[C@H](C)[C@H](CN(C)C(=O)Nc2ccccc2F)Oc2cc(-c3ccc(F)cc3)ccc2S1(=O)=O was read as E-sel inducer 0, DENV2 CPE rescue 26*, PglD inh 4, SIRT5 block -4 and ERAP1 inh -3.
`C[C@@H]1CCCCO[C@@H](CN(C)C(=O)NC2CCCCC2)[C@H](C)CN([C@H](C)CO)C(=O)c2cc(NS(=O)(=O)c3cn(C)cn3)ccc2O1` gave E-sel inducer 0, DENV2 CPE rescue 19, PglD inh 1, SIRT5 block 8 and ERAP1 inh 1.
O=C(Cn1cnc([N+](=O)[O-])n1)N/N=C/c1ccc(O)cc1O was read as DENV2 CPE rescue -1, SIRT5 block -6 and ERAP1 inh -10.
COc1ccc(S(=O)(=O)Nc2ccc3c(c2)C(=O)N([C@H](C)CO)C[C@H](C)[C@@H](CN(C)Cc2ccc4c(c2)OCO4)OCCCC[C@H](C)O3)cc1 was read as E-sel inducer 0, DENV2 CPE rescue 30*, PglD inh 5, SIRT5 block 1 and ERAP1 inh -4.
`Cc1cc(OCc2cc(C(=O)N(C)Cc3ccccn3)no2)cc(C)c1Cl` gave DENV2 CPE rescue 19, PglD inh 2, SIRT5 block -3 and ERAP1 inh 1.
Screening CCN(CC)C1CCN(Cc2c(C(=O)N3CCCCCCC3)nc3ccc(Cl)cn23)C1 (stereo not drawn) returned E-sel inducer 0, DENV2 CPE rescue 35*, PglD inh -2, SIRT5 block -2 and ERAP1 inh -2.
Screening Cc1cc(C)cc(NC2=C(N)C(=O)c3ccccc3C2=O)c1 returned PglD inh -1, SIRT5 block 16* and ERAP1 inh 1.
Screening COc1ccc(-n2c(C)cc(C)c(C(C)=O)c2=S)cc1 returned E-sel inducer 2, DENV2 CPE rescue -11, PglD inh -2, SIRT5 block 27* and ERAP1 inh 5.
